The record followed here is PubChem BioAssay.

Assay [1] is described as follows: inhibitors of TNFa-induced NFkB p65 translocation, primary screen, imaging, HUVEC, MLSMR starter and 10KST1 sets (AID 438;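 active = inhibition above 20% together with a positive visual image hit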;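 also: compound added about 3h40 before a 20 min TNFalpha stimulation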;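 as to inhibition: signal is the nuclear over cytoplasmic p65 intensity ratio per well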). Conditions: HUVEC TNFa-induced p65 nuclear translocation; cell count: measured here: nuclei count (cytotoxicity indicator), at 2.08 µM; inhibition: at 2 µM, stronger effect = higher value, 0% TNFa-plus-vehicle, 100% no-TNFa wells.
Assay [2] in a line: reduction of polyQ htt aggregates in cells – imaging, exon1htt(103Q)mCFP cells, high-content imaging, primary screen (AID 483;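 active = visual image review flags a hit and inhibition of aggregation exceeds 20%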;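 also: compound exposure lasted 3 days before fixation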;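 as to nuclei count: percent of the per-plate median nuclei count of sample wells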). The following applies: exon1htt(103Q)mCFP cell line, aggregate imaging, at 2 µM; inhibition of aggregation: stronger effect = higher value; nuclei count: measured here: cell count, toxicity.
A short description of assay [3]: endothelial E-selectin expression blockers – imaging, HUVEC, immunofluorescence, MLSMR starter and 10KST1 sets, primary screen (AID 487;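 active = visually confirmed hit in the image check and inhibition above 20%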;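 as to inhibition: signal is fraction of cell area covered by stained E-selectin grains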;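 as to nuclei count: 100% = median nuclei count of all wells on the same plate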). Conditions: HUVEC TNFalpha-induced E-selectin immunofluorescence imaging, at 2 µM; inhibition: stronger effect = higher value; nuclei count: measured here: cell number, toxicity.
For assay [4], the target named is Voltage-gated potassium channel subunit beta-2 (Rattus norvegicus) (UniProt P62483). The assay is described as follows: inhibitors of rat Kvbeta2 reductase activity – biochemical, NADPH fluorescence, primary screen (AID 622;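 active = fluorescence slope higher than the sample average by over 3 SD, cut at about -0.22 in these data, passing the limit was not always enough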;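 also: slope of raw intensity against log time taken from 70 to 1610 s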). The following applies: recombinant KvBeta, 4-cyanobenzaldehyde reduction, at 10 µM, stronger effect = higher value.
For assay [5] the target is unchanged. The assay can be described thus: enhancers of rat Kvbeta2 NADPH turnover – biochemical, NADPH fluorescence, primary screen (AID 623;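 active = NADPH fluorescence slope more negative than the mean of all samples by about 3 SD, 99.7% confidence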;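 also: fluorescence intensity change per second fitted from 20 to 320 s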). The following applies: Recombinant KvBeta, NADPH fluorescence decrease slope, 10 min; at 10 µM; stronger effect = lower value.
For assay [6], the target named is Muscarinic acetylcholine receptor M4 (Homo sapiens) (UniProt P08173). The assay can be described thus: M4-linked GIRK flux change, two-sided – cell-based, HEK293 M4/GIRK, thallium flux, BTC-AM, M4 allosteric agonist project, primary screen (AID 625;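 active = fluorescence slope after compound addition differing from the mean of all tested samples at 99.7% confidence, mostly higher but some lower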;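 also: thallium influx through GIRK channels coupled to M4 in HEK293 cells with BTC-AM dye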). The following applies: at 10 µM, actives lie on both sides. In outline:
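Assay system: HEK293 cells with M4 receptor and GIRK channels / Controls: carbachol and DMSO controls / Schedule: 1 h dye loading, 2 min kinetic read / Technique: kinetic fluorescence with BTC-AM dye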

The nature of assay [7]: blockers of RIG-like receptor reporter activation – cell-based, Sendai virus stimulus, luciferase, 10K MLSCN set, TLR/RLR signaling modifier project, primary screen (AID 602276;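 active = inhibition at or above 50% at 10 µM; inactive = inhibition below 50%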;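 also: firefly luciferase from ISG56 promoter only with Renilla not read in this screen; 0% = Sendai virus plus DMSO and 100% = medium plus DMSO without virus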). The following applies: HEK293 RL24 IRF3 luciferase reporter, at 10 µM, stronger effect = higher value.
Assay [8] in a line: TLR3 IRF3 reporter activation blockers – cell-based, poly I:C stimulus, luciferase, 10K MLSCN set, primary screen (AID 602277). The following applies: HEK293-TLR3 RL24 IRF3 luciferase reporter, at 10 µM, stronger effect = higher value. (Reporter assays use an easily measured gene product as a stand-in for the process of interest.)

Active and inactive are the calls of the source.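 The calls were made as follows, unless noted: active = inhibition of the reporter signal at or above 50%; inactive = inhibition below 50%.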

By inhibition is commonly meant the change of the read-out against control, counted positive when it falls.

Sequence of Voltage-gated potassium channel subunit beta-2 (Rattus norvegicus) (P62483 whole entry, looked up): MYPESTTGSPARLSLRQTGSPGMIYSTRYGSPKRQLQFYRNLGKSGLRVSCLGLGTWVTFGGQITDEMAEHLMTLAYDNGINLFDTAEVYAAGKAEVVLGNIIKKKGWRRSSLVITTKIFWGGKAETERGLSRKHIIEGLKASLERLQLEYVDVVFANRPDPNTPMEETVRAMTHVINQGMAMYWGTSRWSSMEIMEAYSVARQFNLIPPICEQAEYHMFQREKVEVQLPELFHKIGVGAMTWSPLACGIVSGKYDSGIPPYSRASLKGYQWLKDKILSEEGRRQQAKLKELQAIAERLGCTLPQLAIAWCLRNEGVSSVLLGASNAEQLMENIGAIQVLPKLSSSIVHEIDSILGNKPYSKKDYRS
Sequence of Muscarinic acetylcholine receptor M4 (Homo sapiens) (P08173 whole entry, looked up): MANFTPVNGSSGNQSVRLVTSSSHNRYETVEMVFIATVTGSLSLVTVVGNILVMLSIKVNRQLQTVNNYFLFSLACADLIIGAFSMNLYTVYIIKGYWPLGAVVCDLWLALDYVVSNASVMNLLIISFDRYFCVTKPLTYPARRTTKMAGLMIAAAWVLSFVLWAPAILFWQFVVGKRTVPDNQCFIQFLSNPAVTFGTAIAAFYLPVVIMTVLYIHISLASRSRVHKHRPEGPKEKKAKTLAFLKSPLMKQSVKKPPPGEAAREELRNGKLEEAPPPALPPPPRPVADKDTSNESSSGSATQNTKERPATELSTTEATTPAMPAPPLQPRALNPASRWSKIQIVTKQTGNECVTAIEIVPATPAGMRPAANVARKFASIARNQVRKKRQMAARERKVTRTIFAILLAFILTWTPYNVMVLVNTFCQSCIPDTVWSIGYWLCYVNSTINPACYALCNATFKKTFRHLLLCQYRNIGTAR

With `Cc1cc(C)n2nc(C(=O)NCc3ccco3)nc2n1`, the cell count in assay [1] came to 389. For the same compound, the inhibition in assay [1] was 1.4% (inactive); in assay [3], -3.3% (inactive); in assay [7], 10.5% (inactive); in assay [8] it was 10.8% (inactive). In assay [2], the inhibition of aggregation was 6.6% (inactive). The nuclei count in assay [2] worked out at 103%; in assay [3], 109%. In addition, the results for the fluorescence slope in assay [4] and in assay [6] were -0.582 (inactive) and 0.00618 (inactive), respectively. Further, the NADPH fluorescence slope in assay [5] is -4.1e-05 (inactive).

Regarding `CCOc1ccccc1N1CCN(S(=O)(=O)c2cccc3nsnc23)CC1`, the cell count in assay [1] is 453. For the same compound, the inhibition in assay [1] was 3.9% (inactive); in assay [3], -6.6% (inactive); in assay [7], 22.8% (inactive); in assay [8], 18.5% (inactive). Also, the inhibition of aggregation in assay [2] was -10.4% (inactive). Besides, the values for the nuclei count in assay [2] and in assay [3] were 94% and 106%, respectively. For the same compound, the results for the fluorescence slope in assay [4] and in assay [6] were -0.472 (inactive) and 0.00356 (inactive), respectively. The NADPH fluorescence slope in assay [5] was 2.9e-06 (inactive).

In the case of `COc1ccc(OC)c(C(=O)c2nc3c(n2O)CCCCC3)c1`, the cell count in assay [1] stood at 332. The inhibition in assay [1] was -1.1% (inactive); in assay [3], -55% (inactive); in assay [7], 5.91% (inactive); in assay [8], 7.03% (inactive). Further, the inhibition of aggregation in assay [2] was -40.7% (inactive). The nuclei count came to 114% in assay [2] and 103% in assay [3]. Moreover, the fluorescence slope in assay [4] was -0.567 (inactive); in assay [6], 0.00381 (inactive). Moreover, in assay [5], the NADPH fluorescence slope was -6.5e-05 (inactive).

On to `CCn1c(C)nc2cc(C(=O)OC(C(F)(F)C(F)F)C(F)(F)C(F)F)ccc21`, for which the cell count in assay [1] is 358. Moreover, the inhibition in assay [1] is 6% (inactive); in assay [3] it was -20.9% (inactive); in assay [7], 7.52% (inactive); in assay [8], -180% (inactive). Besides, the inhibition of aggregation in assay [2] is 12.2% (inactive). The nuclei count was 91.2% in assay [2] and 93.6% in assay [3]. In addition, the fluorescence slope was -0.557 (inactive) in assay [4] and 0.00666 (inactive) in assay [6]. Moreover, in assay [5], the NADPH fluorescence slope is -2.6e-05 (inactive).

On to `COc1ccc(C2CC(=O)c3c(C)nc(N4CCN(c5ccccc5)CC4)nc3C2)cc1` (stereo not drawn), for which, in assay [1], the cell count amounted to 598. Besides, the inhibition is 5.6% (inactive) in assay [1], 29.4% (inactive) in assay [3], 8.81% (inactive) in assay [7] and -8.5% (inactive) in assay [8]. For the same compound, the inhibition of aggregation in assay [2] is -5.3% (inactive). For the same compound, the values for the nuclei count in assay [2] and in assay [3] were 109% and 108%, respectively. Moreover, the fluorescence slope was -0.574 (inactive) in assay [4] and 0.00457 (inactive) in assay [6]. For the same compound, in assay [5], the NADPH fluorescence slope was -4.7e-05 (inactive).

For `CCCC(=O)Nc1ccc(NC(=O)C2CC2)cn1`, the cell count in assay [1] was 471. Besides, the inhibition in assay [1] was -17.9% (inactive); in assay [3], -79.6% (inactive); in assay [7], 14.1% (inactive); in assay [8], -13.6% (inactive). For the same compound, the inhibition of aggregation in assay [2] is -28.9% (inactive). The nuclei count in assay [2] came out at 99.8%; in assay [3], 112%. Besides, the fluorescence slope is -0.527 (inactive) in assay [4] and 0.00449 (inactive) in assay [6]. In addition, in assay [5], the NADPH fluorescence slope was 1.9e-05 (inactive).

For the compound `O=C(Nc1cc(C(F)(F)F)ccc1Cl)c1cc(C2CC2)on1`, the cell count in assay [1] worked out at 404. Moreover, the inhibition was -3.9% (inactive) in assay [1], -25.8% (inactive) in assay [3], 21.5% (inactive) in assay [7] and 27.4% (inactive) in assay [8]. In addition, the inhibition of aggregation in assay [2] was -8.1% (inactive). The nuclei count in assay [2] was 102%; in assay [3], 61.5%. In addition, the fluorescence slope in assay [4] is -0.45 (inactive); in assay [6], 0.00518 (inactive). Also, the NADPH fluorescence slope in assay [5] was -5.4e-05 (inactive).

As to `O=c1ccn(Cc2ccccc2Cl)cc1`, in assay [1], the cell count is 440. For the same compound, the inhibition in assay [1] was 3% (inactive); in assay [3], 0.1% (inactive); in assay [7] it was 15.6% (inactive); in assay [8], 14.2% (inactive). In assay [2], the inhibition of aggregation was 1.3% (inactive). Moreover, the nuclei count is 102% in assay [2] and 131% in assay [3]. The values for the fluorescence slope in assay [4] and in assay [6] were -0.426 (inactive) and 0.00507 (inactive), respectively. Also, the NADPH fluorescence slope in assay [5] is -4e-05 (inactive).
